According to ChEMBL document CHEMBL3233000, “Cytotoxic ent-kaurane diterpenoids from Isodon wikstroemioides” (J Nat Prod, 2014):

How the values were obtained:
Type in all cases: functional, cell-based
[1] = tested on: MCF7; assay: Cytotoxicity against human MCF7 cells assessed as growth inhibition after 48 hrs by MTS assay; details: MCF7, 48 h
Procedure, shortened: (§1)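 Cell lines from ATCC, grown in RPMI-1640 or DMEM with 10% FBS at 37 °C, 5% CO2. Cells seeded, incubated 12 h at 37 °C, then screened at 40 μM for 48 h with MTS read-out. Where growth inhibition reached 50%, retested at 0.064, 0.32, 1.6, 8 and 40 μM in triplicate. Cisplatin and paclitaxel were positive controls. IC50 by Reed and Muench method.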

[2] = tested on: SMMC-7721; assay: Cytotoxicity against human SMMC7721 cells assessed as growth inhibition after 48 hrs by MTS assay; details: SMMC-7721, 48 h; procedure, shortened: as §1
[3] = tested on: HL-60; assay: Cytotoxicity against human HL60 cells assessed as growth inhibition after 48 hrs by MTS assay; details: HL-60, 48 h; procedure, shortened: as §1
[4] = tested on: SW480; assay: Cytotoxicity against human SW480 cells assessed as growth inhibition after 48 hrs by MTS assay; details: SW480, 48 h; procedure, shortened: as §1
[5] = tested on: A549; assay: Cytotoxicity against human A549 cells assessed as growth inhibition after 48 hrs by MTS assay; details: A549, 48 h; procedure, shortened: as §1
[6] = tested on: RAW264.7; assay: Inhibition of nitric oxide production in LPS-stimulated mouse RAW264.7 cells after 18 hrs by griess reagent based plate reader analysis; details: RAW264.7, 18 h
Procedure, shortened: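 RAW264.7 macrophages seeded at 2 × 10^5 cells/well. Treated with serial dilutions (top concentration 25 μM), then stimulated with LPS 1 μg/mL for 18 h. Supernatant NO measured with Griess reagents, absorbance 550 nm. MG-132 was the positive control. Viability was checked in parallel by MTT (595 nm) to exclude cytotoxic interference.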

Row | Compound | IC50 [6] | IC50 [1] | IC50 [2] | IC50 [3] | IC50 [4] | IC50 [5]
1 | C=C1C(=O)[C@@]23[C@H](O)C[C@@H]4[C@@](C)(CO)[C@H](O)CC[C@@]4(C)[C@@H]2C[C@H](O)[C@@H]1[C@H]3O | – | > 10 µM | > 10 µM | > 10 µM | > 10 µM | > 10 µM
2 | C=C1C(=O)[C@@]23[C@H](O)C[C@@H]4[C@@](C)(CO)CCC[C@@]4(C)[C@@H]2[C@@H](O)C[C@@H]1[C@H]3O [RABDOKUNMIN D] | – | > 10 µM | > 10 µM | > 10 µM | > 10 µM | > 10 µM
3 | C=C1[C@H]2[C@@H](O)[C@@]3([C@H](O)C[C@@H]4[C@@](C)(CO)CCC[C@@]4(C)[C@@H]3C[C@@H]2O)[C@@H]1OC(C)=O [ALBOPILOSIN B] | – | > 10 µM | > 10 µM | > 10 µM | > 10 µM | > 10 µM
4 | C=C1[C@@H]2C[C@H](O)[C@H]3[C@]4(C)[C@@H](OC(C)=O)C[C@H](O)C(C)(C)[C@H]4[C@@H](OC(C)=O)[C@H](OC(C)=O)[C@]3(C2)[C@@H]1O [NERVONIN G] | – | > 10 µM | > 10 µM | > 10 µM | > 10 µM | > 10 µM
5 | CC(=O)O[C@H]1C(=O)[C@@]2(C)[C@H]([C@H](OC(=O)c3ccccc3)[C@]3(O)C[C@H](OC(=O)[C@H](O)[C@@H](NC(=O)c4ccccc4)c4ccccc4)C(C)=C1C3(C)C)[C@]1(OC(C)=O)CO[C@@H]1C[C@@H]2O [PACLITAXEL] | – | < 0.008 µM | < 0.008 µM | < 0.008 µM | < 0.008 µM | < 0.008 µM
6 | C=C1[C@@H]2C[C@H](OC(C)=O)[C@H]3[C@]4(C)[C@@H](OC(C)=O)C[C@H](O)C(C)(C)[C@H]4C(=O)[C@H](O)[C@]3(C2)[C@@H]1O [NERVONIN E] | – | > 10 µM | > 10 µM | > 10 µM | > 10 µM | > 10 µM
7 | C=C1C(=O)[C@@]23CC[C@@H]4[C@@](C)(CO)CCC[C@@]4(C=O)[C@@H]2CC[C@@H]1[C@H]3O | 9.9 µM | > 10 µM | > 10 µM | > 10 µM | > 10 µM | > 10 µM
8 | C=C1C(=O)[C@]23C[C@H]1CC[C@H]2[C@]1(CO)CCC[C@](C)(CO)[C@H]1C[C@H]3O | 2.8 µM | 7.3 µM | 7.1 µM | > 10 µM | 4 µM | > 10 µM
9 | C=C1C(=O)[C@@]23[C@H](O)C[C@@H]4C(C)(C)[C@H](O)CC[C@@]4(C)[C@@H]2[C@@H](O)[C@H](O)[C@@H]1[C@H]3O | – | > 10 µM | > 10 µM | > 10 µM | > 10 µM | > 10 µM
10 | C=C1C(=O)[C@@]23[C@H](O)C[C@@H]4[C@@](C)(CO)[C@@H](O)CC[C@@]4(C)[C@@H]2CC(=O)[C@@H]1[C@H]3O | – | > 10 µM | > 10 µM | > 10 µM | > 10 µM | > 10 µM
11 | C=C1[C@@H]2C[C@H](OC(C)=O)[C@H]3[C@]4(C)[C@@H](OC(C)=O)C[C@H](O)C(C)(C)[C@H]4C(=O)[C@H](OC(C)=O)[C@]3(C2)[C@@H]1O [ADENANTHIN J] | – | > 10 µM | > 10 µM | > 10 µM | > 10 µM | > 10 µM
12 | C=C1C(=O)[C@]23[C@H](O)[C@H]1[C@@H](O)C[C@H]2[C@]1(C)CCC[C@](C)(COC(C)=O)[C@H]1C[C@H]3OC(C)=O | 5 µM | 1.6 µM | 3.5 µM | 2.9 µM | 0.9 µM | 2.7 µM
13 | C=C1[C@H]2[C@@H](O)[C@@]3([C@H](O)C[C@@H]4[C@@](C)(CO)CCC[C@@]4(C)[C@@H]3C[C@@H]2O)[C@@H]1O | – | > 10 µM | > 10 µM | > 10 µM | > 10 µM | > 10 µM
14 | C=C1C(=O)[C@@]23[C@H](O)C[C@@H]4[C@@](C)(CO)CCC[C@@]4(CO)[C@@H]2C[C@H](O)[C@@H]1[C@H]3O | – | > 10 µM | > 10 µM | > 10 µM | > 10 µM | > 10 µM
15 | C=C1[C@@H]2CC[C@H]3[C@]4(C)CCC(=O)[C@](C)(CO)[C@H]4CC[C@]3(C2)[C@@H]1O | – | > 10 µM | > 10 µM | > 10 µM | > 10 µM | > 10 µM
16 | C=C1[C@@H]2C[C@H](OC(C)=O)[C@H]3[C@]4(C)[C@@H](OC(C)=O)C[C@H](O)C(C)(C)[C@H]4C(=O)[C@H](O)[C@]3(C2)[C@@H]1OC(C)=O [ADENANTHIN K] | – | > 10 µM | > 10 µM | > 10 µM | > 10 µM | > 10 µM

The next lines start with results.

Row | IC50 [6] | Compound | IC50 [1] | IC50 [2] | IC50 [3] | IC50 [4] | IC50 [5]
17 | 7.2 µM | C=C1C(=O)[C@@]23[C@H](O)C[C@@H]4C(C)(C)CCC[C@@]4(C)[C@@H]2[C@@H](O)[C@H](O)[C@@H]1[C@H]3OC(C)=O [RABDOKUNMIN A] | > 10 µM | 5.8 µM | 8.8 µM | 4.7 µM | > 10 µM
18 | 1 µM | C=C1C(=O)[C@@]23[C@H](O)C[C@@H]4C(C)(C)CCC[C@@]4(C)[C@@H]2[C@@H](O)C[C@@H]1[C@H]3O [PHYLLOSTACHYSIN F] | 1.5 µM | 2.1 µM | 3.3 µM | 1.1 µM | 2.3 µM
19 | 4.7 µM | C=C1C(=O)[C@@]23CC[C@@H]4[C@@](C)(CO)[C@H](O)CC[C@@]4(C)[C@@H]2C[C@H](O)[C@@H]1C3 | 4.8 µM | 4.1 µM | 4.1 µM | 2.7 µM | 3.7 µM
20 | 7.2 µM | C=C1C(=O)[C@]23[C@H](O)[C@H]1[C@@H](O)[C@H](O)[C@H]2[C@]1(C)CCCC(C)(C)[C@H]1C[C@H]3OC(C)=O | > 10 µM | 5.8 µM | 8.8 µM | 4.7 µM | > 10 µM
21 | 1 µM | C=C1C(=O)[C@@]23[C@H](O)C[C@@H]4[C@@](C)(CO)CCC[C@@]4(C)[C@@H]2CC[C@@H]1[C@H]3O [EXCISANIN C] | 1.6 µM | 2.7 µM | 3 µM | 1.3 µM | 2.1 µM
22 | 1.9 µM | C=C1C(=O)[C@@]23[C@H](O)C[C@@H]4[C@@](C)(COC(C)=O)CCC[C@@]4(C)[C@@H]2C[C@H](O)[C@@H]1[C@H]3O [ALBOPILOSIN A] | 1.7 µM | 1.4 µM | 2 µM | 0.9 µM | 3.2 µM
23 | 1.9 µM | C=C1C(=O)[C@@]23CC[C@H]4[C@@](C)(CCC[C@]4(C)C=O)[C@@H]2C[C@H](O)[C@@H]1[C@H]3O | 1.7 µM | 1.4 µM | 3.2 µM | 1 µM | 0.9 µM
24 | 2.7 µM | C=C1C(=O)[C@@]23[C@H](O)C[C@H]4[C@@](C)(CCC[C@]4(C)C=O)[C@@H]2C[C@H](O)[C@@H]1[C@H]3O [MACROCALYXIN C] | 3.7 µM | 4 µM | 3.7 µM | 2.1 µM | > 10 µM
25 | 16.8 µM | C=C1C(=O)[C@]23[C@H](O)[C@H]1[C@@H](O)C[C@H]2[C@]1(C)CCC[C@](C)(CO)[C@H]1C[C@H]3OC(C)=O | > 10 µM | > 10 µM | > 10 µM | 6.9 µM | > 10 µM
26 | 1.9 µM | C=C1C(=O)[C@@]23[C@H](O)C[C@@H]4C(C)(C)CCC[C@@]4(C)[C@@H]2[C@@H](O)[C@H](O)[C@@H]1[C@H]3O [RABDOLOXIN B] | 3 µM | 3.4 µM | 2.9 µM | 2.4 µM | 4.4 µM
27 | 1.1 µM | C=C1C(=O)[C@@]23CC(=O)[C@@H]4C(C)(C)CCC[C@@]4(C)[C@@H]2[C@@H](O)C[C@@H]1[C@H]3O | 1.6 µM | 0.8 µM | 3.1 µM | 1 µM | 1 µM
28 | 4.8 µM | C=C1C(=O)[C@@]23CC[C@@H]4[C@@](C)(CO)CCC[C@@]4(C)[C@@H]2C[C@H](O)[C@@H]1[C@H]3O | > 10 µM | 4 µM | 8.8 µM | 4 µM | > 10 µM
29 | 2.5 µM | C=C1C(=O)[C@@]23C[C@H](O)[C@@H]4C(C)(C)CCC[C@@]4(C)[C@@H]2[C@@H](O)C[C@@H]1[C@H]3O | 3.7 µM | 5.1 µM | 4.8 µM | 2.3 µM | 5.1 µM
30 | 0.8 µM | C=C1C(=O)[C@@]23[C@H](O)C[C@@H]4C(C)(C)CCC[C@@]4(C)[C@@H]2C[C@H](O)[C@@H]1[C@H]3O [ISOSCOPARIN L] | 0.4 µM | 1.2 µM | 0.5 µM | 0.6 µM | 0.8 µM
